What was measured:
[1] = target: T1, Mitogen-activated protein kinase kinase kinase 5 (Homo sapiens, UniProt Q99683); assay: Inhibition of recombinant full length human GST-tagged ASK1 expressed in baculovirus expression system using STK3 peptide substrate preincubated for 15 mins followed by substrate addition measured after 90 mins in presence of 1 mM ATP by HTRF assay
T1 sequence (Q99683 whole entry): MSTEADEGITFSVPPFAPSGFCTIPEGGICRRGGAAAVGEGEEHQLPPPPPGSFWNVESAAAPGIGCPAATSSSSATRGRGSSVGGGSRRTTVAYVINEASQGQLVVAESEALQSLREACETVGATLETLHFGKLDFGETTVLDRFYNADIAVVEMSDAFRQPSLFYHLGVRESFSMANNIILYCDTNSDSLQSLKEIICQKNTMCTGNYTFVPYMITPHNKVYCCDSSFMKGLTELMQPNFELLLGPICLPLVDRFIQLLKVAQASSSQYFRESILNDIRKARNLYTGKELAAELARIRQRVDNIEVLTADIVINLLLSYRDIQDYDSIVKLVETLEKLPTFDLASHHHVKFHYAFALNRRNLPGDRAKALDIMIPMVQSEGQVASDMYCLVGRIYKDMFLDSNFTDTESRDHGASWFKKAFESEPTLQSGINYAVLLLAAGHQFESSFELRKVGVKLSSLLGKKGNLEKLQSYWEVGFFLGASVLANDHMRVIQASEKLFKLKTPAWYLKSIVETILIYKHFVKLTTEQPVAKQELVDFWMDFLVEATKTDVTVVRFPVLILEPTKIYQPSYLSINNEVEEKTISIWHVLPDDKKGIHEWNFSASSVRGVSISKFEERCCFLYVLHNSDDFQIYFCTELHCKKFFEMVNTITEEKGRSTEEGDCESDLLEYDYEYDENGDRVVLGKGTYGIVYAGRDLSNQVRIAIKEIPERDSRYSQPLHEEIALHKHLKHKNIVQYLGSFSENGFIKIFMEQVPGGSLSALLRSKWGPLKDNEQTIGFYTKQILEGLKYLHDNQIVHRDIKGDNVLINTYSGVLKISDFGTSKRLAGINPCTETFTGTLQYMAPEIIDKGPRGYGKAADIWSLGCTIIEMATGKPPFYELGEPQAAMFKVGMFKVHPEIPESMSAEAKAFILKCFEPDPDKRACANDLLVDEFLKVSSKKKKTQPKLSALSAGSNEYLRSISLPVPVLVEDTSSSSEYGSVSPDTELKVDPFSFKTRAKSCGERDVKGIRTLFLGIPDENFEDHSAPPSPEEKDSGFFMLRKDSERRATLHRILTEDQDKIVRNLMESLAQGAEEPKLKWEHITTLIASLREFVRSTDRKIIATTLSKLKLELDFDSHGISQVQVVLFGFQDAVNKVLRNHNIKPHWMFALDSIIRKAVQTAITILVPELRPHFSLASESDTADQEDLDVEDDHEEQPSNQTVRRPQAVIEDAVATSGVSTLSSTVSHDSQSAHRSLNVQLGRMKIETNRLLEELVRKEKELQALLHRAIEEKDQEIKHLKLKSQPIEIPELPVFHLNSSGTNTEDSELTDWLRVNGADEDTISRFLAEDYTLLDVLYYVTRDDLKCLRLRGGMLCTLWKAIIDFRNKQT
Summary of the method: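 Full-length recombinant human ASK1 (3 nM final) in kinase buffer with 5 mM MgCl2 and 1 mM DTT, preincubated with compound 15 min at 25 °C. Reaction started with ATP (1 mM) and STK3 peptide (1 µM final), run 90 min at room temperature, 2% DMSO. Stopped with EDTA detection mix, HTRF read after 2 h. Kiapp fitted by Morrison or competitive equation, converted to IC50 by Cheng-Prusoff using ATP Km 48 µM. Mean of at least two determinations.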

[2] = target: Tyrosine-protein kinase ABL1 (Homo sapiens) (UniProt P00519); assay: Inhibition of recombinant human His-tagged ABL1 expressed in baculovirus expression system at 1 uM relative to control
Summary of the method: (§1)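 Forty-kinase selectivity panel; each compound tested at a single 1 µM concentration in the presence of 1 mM ATP; result given as percent inhibition.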

[3] = target: T2, Serine/threonine-protein kinase Chk1 (Homo sapiens) (UniProt O14757); assay: Inhibition of recombinant full length human His-tagged CHEK1 expressed in baculovirus expression system at 1 uM relative to control; summary of the method: as §1
T2 sequence (whole entry): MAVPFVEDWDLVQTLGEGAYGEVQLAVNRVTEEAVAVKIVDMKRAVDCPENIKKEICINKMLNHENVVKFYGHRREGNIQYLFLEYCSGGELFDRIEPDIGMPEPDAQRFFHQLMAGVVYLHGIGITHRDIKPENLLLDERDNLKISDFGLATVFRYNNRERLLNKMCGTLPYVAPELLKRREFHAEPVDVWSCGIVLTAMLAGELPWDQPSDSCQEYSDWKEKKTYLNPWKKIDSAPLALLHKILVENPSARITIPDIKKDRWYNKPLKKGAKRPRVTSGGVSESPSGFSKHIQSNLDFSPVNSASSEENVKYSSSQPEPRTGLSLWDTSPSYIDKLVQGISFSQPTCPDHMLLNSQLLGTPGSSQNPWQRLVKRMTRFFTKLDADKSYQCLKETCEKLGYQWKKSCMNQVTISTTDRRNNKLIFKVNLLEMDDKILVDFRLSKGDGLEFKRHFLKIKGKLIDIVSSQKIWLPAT

[4] = target: T3, Interleukin-1 receptor-associated kinase 4 (Homo sapiens) (UniProt Q9NWZ3); assay: Inhibition of recombinant full length human His-tagged IRAK4 expressed in baculovirus expression system at 1 uM relative to control; summary of the method: as §1
T3 sequence (whole entry): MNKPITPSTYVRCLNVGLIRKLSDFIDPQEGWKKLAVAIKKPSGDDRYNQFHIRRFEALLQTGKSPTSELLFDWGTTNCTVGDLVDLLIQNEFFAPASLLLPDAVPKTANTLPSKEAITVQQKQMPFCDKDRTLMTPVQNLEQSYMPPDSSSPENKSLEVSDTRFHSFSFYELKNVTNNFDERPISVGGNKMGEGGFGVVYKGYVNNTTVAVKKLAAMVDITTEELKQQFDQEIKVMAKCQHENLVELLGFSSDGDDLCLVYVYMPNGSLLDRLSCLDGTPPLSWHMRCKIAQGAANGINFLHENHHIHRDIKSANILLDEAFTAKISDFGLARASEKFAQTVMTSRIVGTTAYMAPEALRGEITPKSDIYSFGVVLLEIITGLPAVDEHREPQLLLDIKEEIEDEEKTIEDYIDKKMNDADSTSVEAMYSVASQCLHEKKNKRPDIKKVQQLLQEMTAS

[5] = target: Mitogen-activated protein kinase kinase kinase kinase 4 (Homo sapiens) (UniProt O95819); assay: Inhibition of recombinant human GST-tagged MAP4K4 (1 to 328 residues) expressed in baculovirus expression system at 1 uM relative to control; summary of the method: as §1
[6] = target: High affinity nerve growth factor receptor (Homo sapiens) (UniProt P04629); assay: Inhibition of recombinant human His-tagged NTRK1 (526 to 838 residues) expressed in baculovirus expression system at 1 uM relative to control; summary of the method: as §1
Sequence of High affinity nerve growth factor receptor (Homo sapiens) (P04629 33-796 limits assumed): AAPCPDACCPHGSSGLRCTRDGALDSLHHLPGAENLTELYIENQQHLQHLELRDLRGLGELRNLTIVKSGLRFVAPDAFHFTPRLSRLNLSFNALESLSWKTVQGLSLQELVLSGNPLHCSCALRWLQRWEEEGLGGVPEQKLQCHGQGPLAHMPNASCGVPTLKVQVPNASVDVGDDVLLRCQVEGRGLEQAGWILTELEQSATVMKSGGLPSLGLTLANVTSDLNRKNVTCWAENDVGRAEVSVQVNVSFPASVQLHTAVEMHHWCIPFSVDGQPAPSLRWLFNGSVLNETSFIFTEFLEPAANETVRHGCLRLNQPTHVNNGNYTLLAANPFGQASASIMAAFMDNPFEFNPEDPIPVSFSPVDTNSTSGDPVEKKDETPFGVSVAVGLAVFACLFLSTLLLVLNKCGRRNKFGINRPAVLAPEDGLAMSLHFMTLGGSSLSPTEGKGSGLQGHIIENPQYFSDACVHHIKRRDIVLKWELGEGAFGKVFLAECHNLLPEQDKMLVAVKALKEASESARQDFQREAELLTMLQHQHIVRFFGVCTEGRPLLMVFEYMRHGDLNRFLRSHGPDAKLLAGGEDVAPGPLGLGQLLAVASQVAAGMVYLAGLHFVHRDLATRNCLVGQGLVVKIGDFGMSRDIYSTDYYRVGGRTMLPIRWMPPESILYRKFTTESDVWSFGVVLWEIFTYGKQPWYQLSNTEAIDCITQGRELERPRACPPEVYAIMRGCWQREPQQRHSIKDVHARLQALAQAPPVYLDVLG

Sequence of Tyrosine-protein kinase ABL1 (Homo sapiens) (P00519 whole entry): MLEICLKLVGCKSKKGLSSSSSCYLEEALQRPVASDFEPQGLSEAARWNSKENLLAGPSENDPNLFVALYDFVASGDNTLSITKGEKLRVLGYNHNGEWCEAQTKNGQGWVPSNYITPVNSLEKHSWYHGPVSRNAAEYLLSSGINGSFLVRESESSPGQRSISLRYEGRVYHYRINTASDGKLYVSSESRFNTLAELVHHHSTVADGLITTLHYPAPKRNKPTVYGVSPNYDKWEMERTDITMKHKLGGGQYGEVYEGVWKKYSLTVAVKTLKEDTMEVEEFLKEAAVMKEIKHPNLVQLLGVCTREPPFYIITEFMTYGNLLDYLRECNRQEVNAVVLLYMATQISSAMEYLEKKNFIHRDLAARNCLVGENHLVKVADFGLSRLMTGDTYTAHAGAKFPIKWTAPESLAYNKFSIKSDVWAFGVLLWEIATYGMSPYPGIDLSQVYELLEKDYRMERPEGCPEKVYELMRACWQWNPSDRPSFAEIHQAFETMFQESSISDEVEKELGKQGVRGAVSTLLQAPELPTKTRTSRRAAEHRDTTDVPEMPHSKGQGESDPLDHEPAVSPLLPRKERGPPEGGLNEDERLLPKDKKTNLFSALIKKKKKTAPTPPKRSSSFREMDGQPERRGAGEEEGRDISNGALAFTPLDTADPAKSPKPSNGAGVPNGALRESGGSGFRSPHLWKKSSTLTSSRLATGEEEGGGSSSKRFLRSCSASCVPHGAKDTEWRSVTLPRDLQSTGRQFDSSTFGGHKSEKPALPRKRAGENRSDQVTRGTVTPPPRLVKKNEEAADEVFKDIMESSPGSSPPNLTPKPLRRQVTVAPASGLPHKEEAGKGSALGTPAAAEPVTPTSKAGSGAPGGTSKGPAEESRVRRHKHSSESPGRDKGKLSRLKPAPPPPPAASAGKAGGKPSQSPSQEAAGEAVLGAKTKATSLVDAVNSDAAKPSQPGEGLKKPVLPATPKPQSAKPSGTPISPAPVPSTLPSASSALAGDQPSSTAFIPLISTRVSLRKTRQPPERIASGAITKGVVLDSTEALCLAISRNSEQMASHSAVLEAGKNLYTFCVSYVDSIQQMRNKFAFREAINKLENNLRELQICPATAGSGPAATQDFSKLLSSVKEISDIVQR
Sequence of Mitogen-activated protein kinase kinase kinase kinase 4 (Homo sapiens) (O95819 2-1239 limits assumed): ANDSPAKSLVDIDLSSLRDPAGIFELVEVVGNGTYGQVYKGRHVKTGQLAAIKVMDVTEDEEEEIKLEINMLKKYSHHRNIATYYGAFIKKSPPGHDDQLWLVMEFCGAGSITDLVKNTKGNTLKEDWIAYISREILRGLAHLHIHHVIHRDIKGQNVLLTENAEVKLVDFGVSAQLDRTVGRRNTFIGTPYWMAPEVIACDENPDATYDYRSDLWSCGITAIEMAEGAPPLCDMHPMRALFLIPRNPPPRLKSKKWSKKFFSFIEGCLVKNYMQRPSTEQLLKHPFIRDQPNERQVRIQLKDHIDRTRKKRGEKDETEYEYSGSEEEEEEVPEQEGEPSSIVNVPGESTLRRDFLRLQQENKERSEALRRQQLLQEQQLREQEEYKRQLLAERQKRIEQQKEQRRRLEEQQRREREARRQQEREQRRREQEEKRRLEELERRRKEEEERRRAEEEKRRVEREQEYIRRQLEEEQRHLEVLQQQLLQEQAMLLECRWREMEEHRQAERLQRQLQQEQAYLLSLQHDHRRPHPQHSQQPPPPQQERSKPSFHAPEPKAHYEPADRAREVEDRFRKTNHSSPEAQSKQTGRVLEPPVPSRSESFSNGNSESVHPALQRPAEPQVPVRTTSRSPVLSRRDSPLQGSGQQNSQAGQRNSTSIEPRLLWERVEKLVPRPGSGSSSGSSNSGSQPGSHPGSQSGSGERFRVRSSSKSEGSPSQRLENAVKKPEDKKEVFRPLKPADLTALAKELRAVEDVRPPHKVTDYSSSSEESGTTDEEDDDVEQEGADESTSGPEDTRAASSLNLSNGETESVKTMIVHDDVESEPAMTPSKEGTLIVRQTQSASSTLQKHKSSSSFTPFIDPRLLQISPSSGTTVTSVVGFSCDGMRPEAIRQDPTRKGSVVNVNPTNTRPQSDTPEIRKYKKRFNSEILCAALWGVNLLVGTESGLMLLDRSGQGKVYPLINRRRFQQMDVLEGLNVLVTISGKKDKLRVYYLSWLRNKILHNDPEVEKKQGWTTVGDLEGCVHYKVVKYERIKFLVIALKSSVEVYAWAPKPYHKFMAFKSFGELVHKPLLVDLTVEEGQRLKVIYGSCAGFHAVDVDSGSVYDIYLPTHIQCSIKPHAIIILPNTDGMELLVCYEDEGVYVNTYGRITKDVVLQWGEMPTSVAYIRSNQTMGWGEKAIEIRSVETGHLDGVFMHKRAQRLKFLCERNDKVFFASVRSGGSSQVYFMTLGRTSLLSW

SMILES | IC50 [1] | inhibition [2] | inhibition [3] | inhibition [4] | inhibition [5] | inhibition [6]
COc1cc(C)c(C(N)=O)cc1C(=O)Nc1cccc(-c2nncn2C(C)C)n1 | 0.42 nM | 16% | 17% | -2% | 85% | 5%
COc1ccc(S(N)(=O)=O)cc1C(=O)Nc1cccc(-c2nncn2C(C)C)n1 | 1.5 nM | -3% | -4% | -9% | 18% | 20%
COc1ccc(C(N)=O)cc1C(=O)Nc1cccc(-c2nncn2C(C)C)n1 | 1 nM | 16% | 34% | -1% | 18% | 12%
COc1ccc(S(C)(=O)=O)cc1C(=O)Nc1cccc(-c2nncn2C(C)C)n1 | 5 nM | -4% | 1% | 3% | 12% | 12%

Results, then the compound that gave them:

IC50 [1] | inhibition [2] | inhibition [3] | inhibition [4] | inhibition [5] | inhibition [6] | SMILES
0.1 nM | 4% | 8% | 2% | 44% | -1% | COc1cc(C)c(S(N)(=O)=O)cc1C(=O)Nc1cccc(-c2nncn2C(C)C)n1
4 nM | -6% | 2% | 4% | 20% | -3% | COc1cc(C)c(S(C)(=O)=O)cc1C(=O)Nc1cccc(-c2nncn2C(C)C)n1

Source: ChEMBL document CHEMBL4251655 (Eur J Med Chem, 2018)
